This note sets out measurements from ChEMBL document CHEMBL4145675, “2-Phenylquinoline S. aureus NorA Efflux Pump Inhibitors: Evaluation of the Importance of Methoxy Group Introduction” (J Med Chem, 2018).

The test system of data set [1] is Staphylococcus aureus. Put plainly: Synergistic potentiation of ciprofloxacin-induced antimicrobial activity against Staphylococcus aureus SA-1199 at 0.78 to 100 ug/ml by microdilution method based Checkerboard assay. The data set is classed as functional, organism-based.
Data set [2] addresses T1, Quinolone resistance protein NorA (Staphylococcus aureus) (UniProt P0A0J7).
T1 sequence (whole entry): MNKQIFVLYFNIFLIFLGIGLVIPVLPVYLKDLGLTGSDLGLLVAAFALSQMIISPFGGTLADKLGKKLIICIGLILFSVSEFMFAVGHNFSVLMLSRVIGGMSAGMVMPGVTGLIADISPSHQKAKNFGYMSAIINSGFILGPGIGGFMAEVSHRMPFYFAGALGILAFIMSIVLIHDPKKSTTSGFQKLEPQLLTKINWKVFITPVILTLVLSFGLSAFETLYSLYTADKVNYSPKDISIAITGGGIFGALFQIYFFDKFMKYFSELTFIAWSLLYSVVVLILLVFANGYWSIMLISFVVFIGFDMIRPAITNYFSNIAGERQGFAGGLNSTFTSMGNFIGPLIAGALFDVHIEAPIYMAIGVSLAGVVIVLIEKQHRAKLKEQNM
Put plainly: Inhibition of NorA in Staphylococcus aureus SA-K2378 assessed as synergistic potentiation of ciprofloxacin-induced antimicrobial activity at 0.78 to 100 ug/ml by microdilution method based Checkerboard assay.

Data set [3] is described as follows: Cytotoxicity in human THP1 cells assessed as reduction in cell viability incubated for 24 hrs by ATP bioluminescence assay. The data set is classed as cell-based, THP-1. A digest of the protocol:
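Cells were grown to confluence overnight in RPMI 1640 with 10% heat-inactivated fetal calf serum, penicillin and streptomycin. Monolayers were exposed for 24 h at 37 °C to scalar concentrations (0-250 µg/mL). Viability was read by ATP bioluminescence, each concentration in triplicate. CC50 is the concentration reducing cell number by 50% versus untreated controls.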

Data set [4] is described as follows: Selectivity index, ratio of CC50 for human HepG2 cells to inhibition of NorA in Staphylococcus aureus SA-1199B expressing GrlA A116E mutant assessed as minimal potentiating drug concentration causing 8 fold reduction in ciprofloxacin MIC by microdilution method based Checkerboard assay. The data set is classed as toxicity. The note with it: read-out: Selectivity Index. In a few lines:
(§1)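 CC50 cells (HepG2 for […], THP-1 for […]) were grown to confluence in RPMI 1640 with 10% FCS, penicillin and streptomycin. They were exposed 24 h at 37 °C to 0–250 µg/mL. Viability was read by ATP bioluminescence, triplicate. CC50 is the concentration reducing cell number 50% versus untreated.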

The test system of data set [5] is Staphylococcus aureus. The experiment in a line: Antimicrobial activity against NorA deficient Staphylococcus aureus SA-K1902 by microdilution method. Type of data set: organism-based. The conditions noted are these: in vivo. In a few lines:
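CLSI broth microdilution MIC of the compound alone. Strains: SA-K1902 (norA deleted), SA-K2378 (SA-K1902 carrying norA plus its promoter on multicopy plasmid pCU1), SA-1199B (norA overexpressing, GrlA A116E).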

The subject of data set [6] is Staphylococcus aureus. Put plainly: Synergistic potentiation of EtBr-induced antimicrobial activity against mepA deficient Staphylococcus aureus SA-K2885 at 0.78 to 100 ug/ml by microdilution method based Checkerboard assay. The data set is classed as organism-based. The note with it: in vivo. A digest of the protocol: (§2)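 Checkerboard combination of EtBr with compound, using broth microdilution MICs. SA-K2886 (norA-deleted, pALC2073-mepA) and SA-K2885 (norA-deleted, empty pALC2073) were run with 0.05 µg/mL tetracycline in all experiments to induce the xyl/tetO promoter.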

Data set [7] has as its target T2, Multidrug export protein MepA (Staphylococcus aureus (strain NCTC 8325)) (UniProt Q2G140).
T2 sequence (whole entry): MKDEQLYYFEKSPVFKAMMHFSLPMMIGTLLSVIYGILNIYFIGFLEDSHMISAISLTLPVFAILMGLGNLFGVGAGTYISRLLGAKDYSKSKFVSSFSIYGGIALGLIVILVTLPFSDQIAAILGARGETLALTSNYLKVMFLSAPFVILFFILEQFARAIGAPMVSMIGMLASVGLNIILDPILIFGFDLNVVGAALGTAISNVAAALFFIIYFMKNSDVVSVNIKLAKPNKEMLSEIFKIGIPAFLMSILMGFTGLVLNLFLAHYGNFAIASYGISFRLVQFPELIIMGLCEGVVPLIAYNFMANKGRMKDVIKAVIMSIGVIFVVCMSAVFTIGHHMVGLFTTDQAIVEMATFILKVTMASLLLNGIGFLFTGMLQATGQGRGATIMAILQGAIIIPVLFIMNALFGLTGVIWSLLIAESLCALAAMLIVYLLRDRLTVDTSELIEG
Put plainly: Inhibition of MepA in Staphylococcus aureus SA-K2886 assessed as synergistic potentiation of EtBr-induced antimicrobial activity by measuring […] at 3.13 ug/ml by microdilution method based Checkerboard assay (reference value: 25 ug/ml). In a few lines: as §2

The nature of data set [8]: Drug metabolism in mouse liver microsomes assessed as compound oxidation at 50 uM in presence of NADPH regenerating system incubated for 120 mins by UPLC/MS analysis. Type of data set: ADME, microsome. The note with it: 2 h. A digest of the protocol:
(§3)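 1 mg/mL mouse liver microsomes in 0.1 M Tris-HCl pH 7.4 with test compound at 50 µM, DMSO up to ~3%. Preincubated 5 min at 37 °C, then started with NADPH regeneration system. Stopped at 120 min with cold methanol and centrifuged. Supernatant analysed by UPLC/MS (ESI, tandem quadrupole).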

A short description of data set [9]: Drug metabolism in mouse liver microsomes assessed as compound hydroxylation at 50 uM in presence of NADPH regenerating system incubated for 120 mins by UPLC/MS analysis. Type of data set: ADME, microsome. The conditions noted are these: 2 h. A digest of the protocol:
as §3

For a further data set, the target named is CYP3A4 (Homo sapiens, UniProt P08684). Put plainly: (§4) Inhibition of human recombinant CYP3A4 at 10 uM using beetle D-luciferin as substrate by CYP450-Glo assay. The data set is classed as ADME. The conditions noted are these: recombinant CYP3A4, probe beetle D-luciferin. A digest of the protocol:
(§5)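 Luminescent P450-Glo assay in which recombinant human CYP3A4 or CYP2D6 converts a beetle D-luciferin derivative to D-luciferin. Compound was tested at 1 and 10 µM.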

The target in data set [10] is T1, Quinolone resistance protein NorA (Staphylococcus aureus). The experiment in a line: Inhibition of NorA in Staphylococcus aureus SA-K2378 assessed as synergistic potentiation of ciprofloxacin-induced antimicrobial activity at 0.78 ug/ml by microdilution method based Checkerboard assay.
Data set [11] in a line: Selectivity index, ratio of CC50 for human THP1 cells to inhibition of NorA in Staphylococcus aureus SA-1199B expressing GrlA A116E mutant assessed as minimal potentiating drug concentration causing 8 fold reduction in ciprofloxacin MIC by microdilution method based Checkerboard assay. The data set is classed as toxicity. The conditions noted are these: read-out: Selectivity Index. A digest of the protocol:
as §1

Data set [12] addresses T2, Multidrug export protein MepA (Staphylococcus aureus (strain NCTC 8325)). The experiment in a line: Inhibition of MepA in Staphylococcus aureus SA-K2886 assessed as synergistic potentiation of EtBr-induced antimicrobial activity by measuring […] at 1.56 ug/ml by microdilution method based Checkerboard assay (reference value: 25 ug/ml). A digest of the protocol: as §2

Data set [13] in a line: Drug metabolism in mouse liver microsomes assessed as oxidation at open piperidine ring or at hydroxylate at 50 uM in presence of NADPH regenerating system incubated for 120 mins by UPLC/MS analysis. Type of data set: ADME, microsome. The note with it: 2 h. A digest of the protocol: as §3
The nature of data set [14]: Drug metabolism in mouse liver microsomes assessed as compound demethylation at 50 uM in presence of NADPH regenerating system incubated for 120 mins by UPLC/MS analysis. Type of data set: ADME, microsome. The note with it: 2 h, in the assay text read “hydroxylation and ring opening” for “demethylation”. In a few lines:
as §3

In a further data set the target is Cytochrome P450 3A4 (Homo sapiens, UniProt P08684). The description is as §4. Type of data set: ADME. The conditions noted are these: recombinant enzyme, 10 µM. A digest of the protocol:
as §5

The structures appear in SMILES notation. Values after ≈ are worked out from the molar mass of the structure shown. Active and inactive are the calls of the source. The calls are words filed in the database; no cut-off is given here.

CYP3A4, sequence (P08684 whole entry): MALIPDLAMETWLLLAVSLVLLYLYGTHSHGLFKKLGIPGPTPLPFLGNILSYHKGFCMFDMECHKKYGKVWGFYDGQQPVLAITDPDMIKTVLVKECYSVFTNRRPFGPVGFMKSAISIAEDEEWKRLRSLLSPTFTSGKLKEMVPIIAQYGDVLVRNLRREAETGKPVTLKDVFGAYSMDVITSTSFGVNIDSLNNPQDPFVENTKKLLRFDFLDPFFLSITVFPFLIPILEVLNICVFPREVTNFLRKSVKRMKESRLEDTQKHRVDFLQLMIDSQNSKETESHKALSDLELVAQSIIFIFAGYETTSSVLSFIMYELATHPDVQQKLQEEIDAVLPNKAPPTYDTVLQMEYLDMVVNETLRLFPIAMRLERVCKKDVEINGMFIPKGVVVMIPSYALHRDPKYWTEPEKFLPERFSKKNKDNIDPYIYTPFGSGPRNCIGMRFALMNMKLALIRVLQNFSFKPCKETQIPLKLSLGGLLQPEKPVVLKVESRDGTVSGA
Cytochrome P450 3A4, sequence (P08684 whole entry): as above

Take `CCCOc1ccc(-c2cc(OCCN3CCc4cc(OC)c(OC)cc4C3)c3cc(OC)c(OC)cc3n2)cc1`: the inhibition result (in the data set with Staphylococcus aureus [1]; in data set [2]) was “Active” in each case. In addition, the CC50 at 24 h in data set [3] worked out at 37 µg/mL (≈ 66.2 µM). The selectivity ratio in data set [4] was found to be 95. Also, the MIC in the data set on Staphylococcus aureus [5] is 100 µg/mL (≈ 179 µM); in data set [7], < 1.56 µg/mL. For the same molecule, in the data set with Staphylococcus aureus [6], the Activity result is recorded as “Non-Toxic”. Also, the Drug metabolism result in data set [8] and in data set [9] was “Metabolite_Detected” throughout. The inhibition at 10 µM at CYP3A4 is ≤ 60%.

In the case of `CCCOc1ccc(-c2cc(OCCN3CCCCC3)c3cc(OC)ccc3n2)cc1`, the inhibition entry (in the data set with Staphylococcus aureus [1]; in data set [2]) was “Active” each time. The fold change (FC) in data set [10] is 8. Moreover, the CC50 at 24 h in data set [3] was > 100 µg/mL. Further, the selectivity ratio in data set [4] was 50; in data set [11], > 128. The MIC was 25 µg/mL (≈ 59.4 µM) against Staphylococcus aureus [5] and < 1.56 µg/mL in [12]. The Activity result in the data set with Staphylococcus aureus [6] was “Non-Toxic”. For the same molecule, the Drug metabolism entry in data set [13] and in [14] was “Metabolite_Detected” each time. In addition, the “inhibition (INH)” value at Cytochrome P450 3A4 is “Not Active”.
